Activity calls are given as the source filed them.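 How the source made its calls, unless noted: active means fluorescence slope after compound addition differing from the mean of all screened samples at 99.7% confidence, in either direction; inactive means the rest.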
How the values were obtained:
[1] = inhibitors of TNFa-induced NFkB p65 translocation, primary screen, imaging, HUVEC, MLSMR starter and 10KST1 sets (AID 438;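 active means inhibition above 20% together with a positive visual image hit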;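 further: compound added about 3h40 before a 20 min TNFalpha stimulation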;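 on inhibition: signal is the nuclear over cytoplasmic p65 intensity ratio per well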); settings: HUVEC TNFa-induced p65 nuclear translocation; cell count: measured here: nuclei count (cytotoxicity indicator), at 2.08 µM; inhibition: at 2 µM, stronger effect = higher value, 0% TNFa-plus-vehicle, 100% no-TNFa wells
[2] = reduction of polyQ htt aggregates in cells – imaging, exon1htt(103Q)mCFP cells, high-content imaging, primary screen (AID 483;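 active means visual image review flags a hit and inhibition of aggregation exceeds 20%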;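 further: compound exposure lasted 3 days before fixation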;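 on nuclei count: percent of the per-plate median nuclei count of sample wells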); settings: exon1htt(103Q)mCFP cell line, aggregate imaging, at 2 µM; inhibition of aggregation: stronger effect = higher value; nuclei count: measured here: cell count, toxicity
[3] = endothelial E-selectin expression blockers – imaging, HUVEC, immunofluorescence, MLSMR starter and 10KST1 sets, primary screen (AID 487;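 active means visually confirmed hit in the image check and inhibition above 20%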;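 on inhibition: signal is fraction of cell area covered by stained E-selectin grains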;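 on nuclei count: 100% = median nuclei count of all wells on the same plate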); settings: HUVEC TNFalpha-induced E-selectin immunofluorescence imaging, at 2 µM; inhibition: stronger effect = higher value; nuclei count: measured here: cell number, toxicity
[4] = biological target: Voltage-gated potassium channel subunit beta-2 (Rattus norvegicus) (UniProt P62483); assay: inhibitors of rat Kvbeta2 reductase activity – biochemical, NADPH fluorescence, primary screen (AID 622;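 active means fluorescence slope higher than the sample average by over 3 SD, cut at about -0.22 in these data, passing the limit was not always enough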;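 further: slope of raw intensity against log time taken from 70 to 1610 s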); settings: recombinant KvBeta, 4-cyanobenzaldehyde reduction, at 10 µM, stronger effect = higher value
[5] = biological target: Voltage-gated potassium channel subunit beta-2 (Rattus norvegicus) (UniProt P62483); assay: enhancers of rat Kvbeta2 NADPH turnover – biochemical, NADPH fluorescence, primary screen (AID 623;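 active means NADPH fluorescence slope more negative than the mean of all samples by about 3 SD, 99.7% confidence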;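 further: fluorescence intensity change per second fitted from 20 to 320 s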); settings: Recombinant KvBeta, NADPH fluorescence decrease slope, 10 min; at 10 µM; stronger effect = lower value
[6] = biological target: Alpha-2C adrenergic receptor (Homo sapiens) (UniProt P18825); assay: compounds altering alpha2C-coupled GIRK flux – cell-based, HEK293 alpha2C/GIRK1/2, thallium flux, primary screen (AID 624); settings: thallium flux BTC fluorescence, at 10 µM, actives lie on both sides;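 further: slope of fluorescence ratio to pre-addition baseline per second over 15 to 24 s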
[7] = inhibitors of larval lipid processing in zebrafish, primary screen, whole organism, PED6 fluorescence, gall bladder and intestine (AID 686;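 active means a full or partial loss of lipid-probe fluorescence in the fish gall bladder, intestine or both, judged by eye; inactive means no fluorescence loss, or compound toxic to the fish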;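 further: larvae 5 to 7 days old with five fish per well; signal comes from phospholipase A2 cleavage of quenched PED6 carried via bile; overnight exposure to compound and PED6 before scoring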); settings: Zebrafish larvae PED6 lipid processing, fluorescence scoring; screened at 20 µM (by protocol)
Procedure, shortened: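 Doses: 20 µM single dose. Test system: live zebrafish larvae aged 5-7 days, whole organism. Quantity: five larvae per well. Measured by: By-eye fluorescence microscopy. Reagent: ingested quenched lipid PED6 at 100 nM. Read-out: visual per-well fluorescence inhibition score. Times: overnight exposure of larvae to compound plus PED6.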

[8] = blockers of RIG-like receptor reporter activation – cell-based, Sendai virus stimulus, luciferase, 10K MLSCN set, TLR/RLR signaling modifier project, primary screen (AID 602276;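 active means inhibition at or above 50% at 10 µM; inactive means inhibition below 50%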;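 further: firefly luciferase from ISG56 promoter only with Renilla not read in this screen; 0% = Sendai virus plus DMSO and 100% = medium plus DMSO without virus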); settings: HEK293 RL24 IRF3 luciferase reporter, at 10 µM, stronger effect = higher value
[9] = TLR3 IRF3 reporter activation blockers – cell-based, poly I:C stimulus, luciferase, 10K MLSCN set, primary screen (AID 602277;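 active means inhibition of the reporter signal at or above 50%; inactive means inhibition below 50%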); settings: HEK293-TLR3 RL24 IRF3 luciferase reporter, at 10 µM, stronger effect = higher value

Chain of Voltage-gated potassium channel subunit beta-2 (Rattus norvegicus) (P62483 whole entry, looked up): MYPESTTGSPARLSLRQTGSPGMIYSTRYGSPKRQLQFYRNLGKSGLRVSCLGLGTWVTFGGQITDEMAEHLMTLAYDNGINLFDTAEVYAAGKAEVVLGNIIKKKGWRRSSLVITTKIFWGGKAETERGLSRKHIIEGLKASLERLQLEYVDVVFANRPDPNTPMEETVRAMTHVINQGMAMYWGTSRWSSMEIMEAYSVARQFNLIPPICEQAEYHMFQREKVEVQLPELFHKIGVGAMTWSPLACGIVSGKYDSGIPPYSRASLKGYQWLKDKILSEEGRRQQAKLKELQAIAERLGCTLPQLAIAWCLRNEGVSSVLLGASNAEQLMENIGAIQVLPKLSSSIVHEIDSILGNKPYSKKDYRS
Chain of Alpha-2C adrenergic receptor (Homo sapiens) (P18825 whole entry, looked up): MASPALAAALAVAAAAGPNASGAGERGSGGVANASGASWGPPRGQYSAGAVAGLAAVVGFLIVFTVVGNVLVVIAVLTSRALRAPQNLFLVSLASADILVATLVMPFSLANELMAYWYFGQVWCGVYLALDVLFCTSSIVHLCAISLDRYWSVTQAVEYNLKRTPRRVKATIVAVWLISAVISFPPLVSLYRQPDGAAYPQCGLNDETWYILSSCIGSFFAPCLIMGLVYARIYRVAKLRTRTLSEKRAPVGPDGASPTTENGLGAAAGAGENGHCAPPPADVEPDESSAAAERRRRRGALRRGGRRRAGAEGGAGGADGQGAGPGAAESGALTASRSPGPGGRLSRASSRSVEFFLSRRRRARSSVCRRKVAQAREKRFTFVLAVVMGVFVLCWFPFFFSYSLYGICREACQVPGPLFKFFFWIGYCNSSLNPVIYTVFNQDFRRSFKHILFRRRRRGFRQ

Row | SMILES | cell count [1] | inhibition [1] | inhibition of aggregation [2] | nuclei count [2] [%] | inhibition [3] | nuclei count [3] [%] | fluorescence slope [4] | NADPH fluorescence slope [5] | slope [6] | outcome [7] | inhibition [8] | inhibition [9]
1 | CCOC(=O)N1CCN(C(=O)c2cnn(-c3ccccc3)c2NC(=O)c2ccccc2F)CC1 | 397 | 12.1% (inactive) | 1.7% (inactive) | 117 | -69.8% (inactive) | 106 | -0.34 (inactive) | -3.7e-05 (inactive) | 0.00614 (inactive) | inactive | 16% (inactive) | 17.2% (inactive)
2 | CCOc1ccc(NS(=O)(=O)c2cc(Cl)ccc2OC)cc1 | 279 | -4.2% (inactive) | 19.4% (inactive) | 95.4 | -147% (inactive) | 129 | -0.282 (inactive) | 1.3e-05 (inactive) | 0.00586 (inactive) | inactive | 14.5% (inactive) | 21% (inactive)
3 | Cc1cccc(-n2ncc3c(NCc4cccs4)ncnc32)c1 | 667 | 6.7% (inactive) | 0.1% (inactive) | 99.5 | -119% (inactive) | 108 | -0.458 (inactive) | -2.6e-05 (inactive) | 0.00473 (inactive) | inactive | -36.3% (inactive) | -95% (inactive)
4 | COc1ccc(Cl)c(NC(=O)NCCN2CCN(c3ccccc3)CC2)c1 | 410 | 1.8% (inactive) | 1% (inactive) | 99.5 | -12.8% (inactive) | 119 | -0.29 (inactive) | -1.7e-05 (inactive) | 0.00501 (inactive) | inactive | 15.2% (inactive) | 23.5% (inactive)
5 | COc1ccc(OC)c(NS(=O)(=O)Cc2ccccc2)c1 | 356 | 6.3% (inactive) | -14.8% (inactive) | 110 | -73.7% (inactive) | 120 | -0.424 (inactive) | -1.8e-05 (inactive) | 0.00242 (inactive) | inactive | 13.9% (inactive) | 16.5% (inactive)
6 | O=C(CCCn1c(=O)[nH]c2ccsc2c1=O)N1CCN(c2ccccn2)CC1 | 665 | -5.2% (inactive) | -1% (inactive) | 97.2 | -13.1% (inactive) | 106 | -0.386 (inactive) | -4.1e-05 (inactive) | 0.00451 (inactive) | inactive | 8.33% (inactive) | 13.1% (inactive)
7 | COC(=O)c1ccc(NC(=O)C2C3CCC(C3)C2C(=O)O)cc1 (centres undefined) | 416 | 2.5% (inactive) | 0% (inactive) | 89.6 | 52.5% (inactive) | 103 | -0.39 (inactive) | -1.7e-05 (inactive) | 0.00477 (inactive) | inactive | -12.2% (inactive) | -15.9% (inactive)
8 | CCOC(=O)c1nnc2ccnn2c1N | 529 | 6.8% (inactive) | -6.1% (inactive) | 108 | -120% (inactive) | 111 | -0.448 (inactive) | -0.000165 (inactive) | 0.00514 (inactive) | inactive | 8.28% (inactive) | 16.2% (inactive)
9 | CCN1C(=O)/C(=C/N(C)c2ccccc2)OC1=S | 592 | -12.2% (inactive) | 12.1% (inactive) | 84.4 | 34.8% (inactive) | 93.7 | -0.469 (inactive) | -5.3e-05 (inactive) | 0.00485 (inactive) | inactive | -11.5% (inactive) | -64.8% (inactive)
10 | CCN(CC)S(=O)(=O)c1ccc(NC(=O)c2cccc3c2C(=O)N(CCOC)C3)cc1 | 778 | -3.6% (inactive) | 5.3% (inactive) | 93.3 | -84.2% (inactive) | 129 | -0.244 (inactive) | -2.6e-05 (inactive) | 0.00636 (inactive) | inactive | 10.3% (inactive) | 26.3% (inactive)
11 | CCc1ccccc1N1C(=O)C2CC(C)=C(C)CC2C1=O (centres undefined) | 500 | 5.5% (inactive) | 18.2% (inactive) | 92.1 | -355% (inactive) | 124 | -0.368 (inactive) | -5.9e-05 (inactive) | 0.00511 (inactive) | inactive | 10.5% (inactive) | 4.14% (inactive)
12 | O=C(CN1CCSCC1)N1CCc2[nH]c3ccc(Br)cc3c2C1 | 691 | 3.4% (inactive) | 21.5% (inactive) | 99.4 | 28.3% (inactive) | 102 | -0.384 (inactive) | -5.2e-05 (inactive) | 0.00508 (inactive) | inactive | 10.7% (inactive) | 7.8% (inactive)
13 | O=C(Nc1cc(C(F)(F)F)ccc1N1CCCC1)c1ccc2c(c1)OCO2 | 215 | 6.7% (inactive) | 16.7% (inactive) | 84.5 | -54.9% (inactive) | 103 | -0.461 (inactive) | -2e-05 (inactive) | 0.00354 (inactive) | inactive | 13% (inactive) | 24.5% (inactive)
14 | O=C(c1cc2nc(-c3ccco3)cc(C(F)(F)F)n2n1)N1CCN(c2ccccn2)CC1 | 746 | -10.5% (inactive) | 2.8% (inactive) | 101 | 32.7% (inactive) | 107 | -0.357 (inactive) | -6.7e-05 (inactive) | 0.00309 (inactive) | inactive | 10.1% (inactive) | -6.91% (inactive)
15 | Clc1ccc(OCc2nnc(SCCN3CCCCC3)n2Cc2ccco2)cc1 | 587 | -2.7% (inactive) | 6% (inactive) | 98.8 | 45.2% (inactive) | 88.3 | -0.28 (inactive) | -1.2e-05 (inactive) | 0.00483 (inactive) | active; no signal in gallbladder and intestine | 8.16% (inactive) | 13.8% (inactive)
16 | C=CCOC(=O)CC(NC(=O)c1ccccc1)c1ccccc1 (centres undefined) | 510 | 9.6% (inactive) | -15.9% (inactive) | 98.4 | -231% (inactive) | 133 | -0.382 (inactive) | -6.2e-05 (inactive) | 0.00447 (inactive) | inactive | 13.9% (inactive) | 99% (active)
17 | COC(=O)c1[nH]c2ccc(C)cc2c1NC(=O)CN1CCC(C)CC1 | 340 | -0.4% (inactive) | 15.7% (inactive) | 103 | -18.4% (inactive) | 120 | -0.337 (inactive) | -5.5e-05 (inactive) | 0.00492 (inactive) | inactive | 4.88% (inactive) | 2.95% (inactive)
18 | O=C(NC1CCCCCCC1)C1CCN(c2nc3ccccc3o2)CC1 | 737 | -10.2% (inactive) | 9.4% (inactive) | 94.8 | -34.9% (inactive) | 116 | -0.334 (inactive) | 8.8e-06 (inactive) | 0.0059 (inactive) | inactive | 6.61% (inactive) | -11.1% (inactive)
19 | O=C1NC(=O)C(CC(=O)N(c2ccccc2)C2(C(=O)NC3CCCC3)CCCCC2)N1 (centres undefined) | 384 | -1.1% (inactive) | 25.6% (inactive) | 83.3 | -24.5% (inactive) | 108 | -0.391 (inactive) | -1.3e-05 (inactive) | 0.00517 (inactive) | inactive | 14.9% (inactive) | 11.4% (inactive)
20 | O=S(=O)(Nn1cnnc1)c1ccccc1Cl | 647 | 4.3% (inactive) | -12.3% (inactive) | 99 | 45.5% (inactive) | 81.7 | -0.402 (inactive) | -8.6e-06 (inactive) | 0.00434 (inactive) | inactive | -7.35% (inactive) | -10.4% (inactive)
21 | O=C(CSc1nnnn1-c1ccccc1)Nc1ccc(Cl)cc1 | 561 | -0.2% (inactive) | 17.5% (inactive) | 108 | -73.4% (inactive) | 67.8 | -0.377 (inactive) | 4e-06 (inactive) | 0.00622 (inactive) | inactive | -14.3% (inactive) | -15.3% (inactive)
22 | COCCN1C=C(C(=O)OC)C(c2cc3c(cc2Br)OCO3)C(C(=O)OC)=C1 | 629 | -7.8% (inactive) | 1.1% (inactive) | 112 | 48.4% (inactive) | 46.8 | -0.377 (inactive) | -6e-05 (inactive) | 0.00391 (inactive) | inactive | 13.3% (inactive) | 20.6% (inactive)
23 | CC1(C)C2CCC1(C)C(OC(=O)CSc1nc(N)cc(=O)[nH]1)C2 (centres undefined) | 473 | 6.5% (inactive) | 4% (inactive) | 103 | -343% (inactive) | 136 | -0.367 (inactive) | -4.6e-05 (inactive) | 0.00448 (inactive) | inactive | 3.84% (inactive) | 8.04% (inactive)
24 | CN(C)C(=O)COc1ccc2cc(-c3ccccc3)c(=O)oc2c1 | 300 | -4% (inactive) | 14.5% (inactive) | 89.5 | -75.1% (inactive) | 146 | -0.00785 (inactive) | 0 (inactive) | 0.0053 (inactive) | inactive | -24.2% (inactive) | 98.1% (active)
25 | Cc1cc(NC(=O)CSc2nc(C3CC3)nc3sc4c(c23)CCC(C)C4)no1 (centres undefined) | 321 | -1.3% (inactive) | 0.7% (inactive) | 75.3 | -43% (inactive) | 113 | -0.394 (inactive) | -5.2e-05 (inactive) | 0.00786 (inactive) | inactive | -13.4% (inactive) | -24.3% (inactive)
26 | CCOc1ccccc1C1N(c2ccc(F)cc2)C(=O)C2CCCN21 (centres undefined) | 465 | -0.3% (inactive) | -10.1% (inactive) | 103 | 45.7% (inactive) | 91.5 | -0.349 (inactive) | -4.9e-05 (inactive) | 0.00484 (inactive) | inactive | 13.2% (inactive) | 17.1% (inactive)
27 | COc1ccc(S(=O)(=O)NCCCN2CCOCC2)c2ccccc12 | 674 | -3.5% (inactive) | -7.8% (inactive) | 102 | -82.6% (inactive) | 100 | -0.356 (inactive) | -3.4e-05 (inactive) | 0.00569 (inactive) | inactive | 14.4% (inactive) | 19.6% (inactive)

— PubChem BioAssay
